CAL PDZ FP-1 = inhibitors of human CAL PDZ peptide binding; purified CAL PDZ, TMR-peptide fluorescence polarization, 1 h; inhibition, % at 24.9 µM; 300,000 tested, 0.92% active; AID 602252;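 active = mean inhibition of at least 30% with at least half of replicates also reaching 30%; inconclusive = no clear call, values can overlap the other calls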;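 note: 0% = DMSO neutral control and 100% = excess unlabeled competitor peptide PRC23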
ALR inh = human ALR oxidase inhibition via reduced H2O2; P55789; purified ALR, DTT oxidation, H2O2 HRP-luminol luminescence; inhibition, % (concentration not given with the values); 290,000 tested, 3.8% active; AID 485317;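 active = mean replicate inhibition above about 79%, with every replicate also reaching it, limit read from the data; inconclusive = only one of the two criteria met; inactive = mean below limit and not every replicate reaching it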
Target sequence (P55789 whole entry, looked up): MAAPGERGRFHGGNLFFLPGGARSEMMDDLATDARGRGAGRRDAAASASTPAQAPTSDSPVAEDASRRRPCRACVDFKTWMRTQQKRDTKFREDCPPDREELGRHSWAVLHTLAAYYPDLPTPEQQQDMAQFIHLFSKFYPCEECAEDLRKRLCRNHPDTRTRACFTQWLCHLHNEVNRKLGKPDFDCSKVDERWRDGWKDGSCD
CAL PDZ FP-2 = inhibitors of human CAL PDZ peptide binding; Q9HD26; AID 504414; 330,000 tested, 0.02% active; inhibition, % at 20 µM; purified CAL PDZ, TMR-peptide fluorescence polarization, 1 h;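 active = highest replicate inhibition of at least 40%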;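 note: plate controls were DMSO neutral control wells for no effect and unlabeled competitor peptide control wells for full effect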
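Test system: purified CerCALP PDZ construct; Compound dosing: one concentration, 20 µM compound; Also added: TMR-labelled reporter peptide T*-PRC34 bound in PDZ groove; Read-out: inhibition from polarization loss; Controls: unlabelled peptide and DMSO controls; Signal: FP readout, S and P plane fluorescence; Incubation: 1 h at RT.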
DYRK1A inh = blocks rat Dyrk1A kinase activity; 310,000 tested, 0.43% active; Q63470; inhibition, % at 12.5 µM; ADP-Glo luminescence, NFATc1 peptide; in the data active = inhibition above about 50%;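 note: plate controls were vehicle with enzyme for no effect and no enzyme for full effect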
Rtt109 Vps75 = C. albicans Rtt109 histone acetyltransferase inhibition; purified Rtt109/Vps75, ThioGlo CoA-SH fluorescence, 4 h; inhibition, % at 34.9 µM; 330,000 tested, 0.16% active; AID 540336;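 active = inhibition of at least 50% in every replicate; inconclusive = best replicate reaches 50% inhibition but some replicates fall short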
Target sequence (Q5AAJ8 whole entry, looked up): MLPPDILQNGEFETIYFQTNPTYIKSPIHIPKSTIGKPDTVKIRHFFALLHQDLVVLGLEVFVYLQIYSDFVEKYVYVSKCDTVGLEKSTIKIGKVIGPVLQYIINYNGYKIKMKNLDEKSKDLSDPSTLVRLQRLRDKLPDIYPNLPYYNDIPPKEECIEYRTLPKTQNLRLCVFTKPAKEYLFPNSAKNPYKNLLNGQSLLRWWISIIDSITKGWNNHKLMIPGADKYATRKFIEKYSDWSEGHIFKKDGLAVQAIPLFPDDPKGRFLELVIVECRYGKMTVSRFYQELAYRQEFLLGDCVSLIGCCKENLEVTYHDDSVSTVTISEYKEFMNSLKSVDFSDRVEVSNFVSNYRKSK
Active calls of the source: *; u = inconclusive; x = no result shown. An excerpt weighted towards active compounds, which were near 4.3% of everything screened.

SMILES	CAL PDZ FP-1	ALR inh	CAL PDZ FP-2	DYRK1A inh	Rtt109 Vps75
O=C(CSc1ccccc1)OCC(=O)N1CCN(C(=O)c2ccco2)CC1	6	-20	0	x	-1
O=C(CNC(=O)C1CCCCC1)NC1CCCCC1	-2	-5	1	6	0
Cc1ccc(C2C(C#N)=C(N)Oc3cc(N)ccc32)cc1 (stereo not drawn)	-4	96*	-2	1	-3
COc1ccc(C(=O)N2CCC(C(=O)Nc3ccccc3OC)CC2)cc1	4	-1	0	2	3
O=C(N/N=C/C1CC=CCC1)c1ccccc1O (stereo not drawn)	-2	5	-1	6	0
COc1ccc(NC(NC(=O)c2ccc(OC)cc2)C(Cl)(Cl)Cl)cc1 (stereo not drawn)	14	98*	1	-4	5
CCNC(=S)N(CCc1ccc(OC)c(OC)c1)Cc1cc2cc(OC)ccc2[nH]c1=O	57*	-7	0	0	x
CNC(=O)c1ccc(Nc2nnc(-c3ccc(C(N)=O)cc3)c3ccccc23)cc1	-5	-16	x	5	8
CCNC(=S)N(CCN(C)C)Cc1cc2cc3c(cc2[nH]c1=O)OCO3	84*	-2	x	1	0
COc1cccc(-c2nnc(NC(=O)c3ccc(Cl)s3)o2)c1	x	3	-2	19	14
COc1ccc(C2c3[nH]c4ccccc4c3C[C@H]3C(=O)N(c4ccccc4C(=O)N4CCC[C@@H]4C(=O)O)C(=O)N23)cc1 (stereo partly drawn)	-1	x	1	-3	0
Cc1cn(CCC(=O)Nc2ccccc2N2CCOCC2)c2ccccc12	12	3	0	x	x
COC(=O)c1ccc(C2c3[nH]c4ccccc4c3C[C@H]3C(=O)N(C4CC4)CC(=O)N23)cc1 (stereo partly drawn)	-2	-1	-3	-4	-12
COc1cc(/C(C)=N/NC(=O)Cc2c(C)[nH][nH]c2=O)ccc1O	-1	99*	-1	-6	-10
COc1ccc(CNc2ccc3c(c2)ncn3-c2ccccc2OC)cc1	2	50	0	-1	-9
CC(=O)/C(=N/Nc1ccccc1)Sc1nnc(C(O)c2ccccc2)n1-c1ccccc1 (stereo not drawn)	1	x	-3	-7	57*
CC(C)c1ccc(C2OCC(C)([N+](=O)[O-])CO2)cc1 (stereo not drawn)	91*	x	20	-2	5
O=C(O)c1ccc(Nc2ccc([N+](=O)[O-])c3nonc23)cc1	-3	4	0	0	17
Cc1cccc(Nc2n[nH]c(=S)s2)c1C	-4	99*	-1	4	-4
O=C(CSc1nc2ccccc2c(=O)n1Cc1ccccc1)Nc1ccc(Br)cc1C(=O)O	-6	97*	-2	3	4
O=C(NC(=S)NC1CCCCC1)c1ccc(F)cc1	44*	5	-1	0	3
CCOC(=O)c1nnn(-c2nonc2N)c1CN1CCCCCC1	x	-13	-1	5	3
COc1ccc(C(CC(=O)O)NC(=O)c2ccccc2[N+](=O)[O-])cc1 (stereo not drawn)	31*	-1	0	-7	5
CN(C)c1nc2c(c(=O)[nH]c(=O)n2C)n1CCOc1ccccc1	x	-4	0	12	-1
Cn1c(N)cc(=O)n(Cc2ccccc2)c1=O	1	99*	-2	-1	-12
SMILES	CAL PDZ FP-1	ALR inh	CAL PDZ FP-2	DYRK1A inh	Rtt109 Vps75
O=C(c1cc(-c2ccc(O)cc2)on1)N1CCCCCC1	-6	99*	-5	6	2
CCOc1cc(/C=N/Nc2nc(=O)[nH]nc2C)ccc1O	-3	99*	0	21	5
CC1CCCCC12NC(=O)N(CC(=O)OCc1ccccc1F)C2=O (stereo not drawn)	-4	-1	-2	9	-4
COc1ccc(CC(=O)NCC2CCCN(Cc3ccc(OC(F)(F)F)cc3)C2)cc1 (stereo not drawn)	63*	x	-4	7	-3
COc1cccc(CNc2nc3ccccc3n2C)c1O	44*	u	18	13	-2
CCOc1cccc2c1OC1(C)CC2NC(=O)N1c1cccc(C(=O)N2CCN(c3ccccn3)CC2)c1 (stereo not drawn)	2	2	-1	-4	-1
CSc1ncccc1C(=O)OCC(=O)C(C)(C)C	-3	2	-2	-7	-4
Cc1ccc(Nc2nc(CSc3nnnn3C)cs2)cc1	-4	99*	-1	-1	-2
COc1ccc(-c2nc3n(c2C)Cc2ccccc2-3)cc1	-5	99*	-4	-1	-12
Cc1noc(C)c1COc1ccc(C(=O)NCCc2ccc(F)cc2)cc1	x	x	0	8	3
CCS(=O)(=O)N1CCCC(C(=O)NCCN(C)Cc2ccccc2)C1 (stereo not drawn)	-3	-3	-2	-6	-7
COc1cc(C(=O)Nc2ccc(N(C)C)cc2)cc(OC)c1OC	-1	99*	-1	-18	0
Oc1c(Br)cc(Br)cc1CNc1cccc2cccnc12	x	-104	1	3	-7
O=C(NCCCc1ccncc1)C1CCC(=O)N(Cc2cccc(F)c2)C1 (stereo not drawn)	-6	-3	-2	x	-2
Cc1nc2c(C(=O)N3CCOCC3)cnn2c(C)c1Cc1ccc(Cl)cc1	x	98*	-2	12	13
CCOC(=O)C1(CCOC)CCN(C(C)CCc2ccc(OC)cc2)CC1 (stereo not drawn)	7	-18	-3	3	-3
CCOc1ccc(C(=O)CSCCC(=O)O)cc1	-3	98*	-3	-5	-12
Brc1c(CSc2nc3ccccc3o2)nc2ncccn12	-2	100*	-4	6	-8
COc1ccc(C(=O)NNC2=NCCCCC2)cc1	-3	54	0	-4	x
Cc1cc(CN2C(=O)c3ccccc3C2=O)on1	-3	-9	1	-3	-2
Cc1cc(C(=O)COC(=O)c2ccc(O)cc2)c(C)n1-c1ccccc1F	-3	x	-1	x	2
Cc1cccc(Nc2nc(N)nc(CCl)n2)c1C	x	91*	x	x	x
CCOC(=O)Cc1csc(NC(=O)CSc2nnnn2-c2ccc(CC)cc2)n1	-2	-29	-2	5	14
CCOC(=O)C1=C(C)N=c2s/c(=C\c3ccc(OCC(=O)O)cc3)c(=O)n2C1c1ccccc1 (stereo not drawn)	-9	98*	-2	14	-3
C/C(=N\Nc1ccc(C)c(Cl)c1)c1cccnc1	-1	99*	0	-2	-3
O=C(O)CN1CCNCCN(CC(=O)O)CCNCC1	-2	x	-2	-3	2
CC(=O)Nc1ccc(S(=O)(=O)Nc2nc3ccccc3nc2Sc2nncn2C)cc1	-3	99*	-2	6	x
COc1ccccc1N1C(=O)CC(Sc2nccc(C)n2)C1=O (stereo not drawn)	-3	-16	-4	4	-1
CC(=O)Nc1ccc(S(=O)(=O)Nc2nc3ccccc3nc2Nc2cccc(O)c2)cc1	-3	82*	-2	-3	-7
COc1ccc(NC2CCCN(C(=O)c3ccc(CSC)o3)C2)cc1OC (stereo not drawn)	-1	99*	0	-2	-2
